We go through one molecule from ChEMBL document CHEMBL2434922, “Microwave assisted synthesis of dihydrobenzo[4,5]imidazo[1,2-a]pyrimidin-4-ones; synthesis, in vitro antimicrobial and anticancer activities of novel coumarin substituted dihydrobenzo[4,5]imidazo[1,2-a]pyrimidin-4-ones” (2013).

≈ marks a conversion by molar mass, not a printed value.

Format in all cases: functional
Assay [1] can be described thus: Cytotoxicity against mouse Daltons ascitic lymphoma cells assessed as dead cells at 100 ug/ml after 3 hrs by trypan blue exclusion assay relative to control. Put shortly:
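DAL cells (0.2 mL, 10⁶ cells/mL) mixed with ice-cold PBS pH 7.4 and compound (100 µg/mL), held at 37 °C under 5% CO₂ for 3 h. Aliquot then stained with 0.4% trypan blue in normal saline for 5–15 min at room temperature. Live and dead cells counted in a Neubauer chamber; % dead = dead/(dead+live) × 100.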

The test system of another assay is Penicillium chrysogenum. Kind of assay: Antifungal activity against Penicillium chrysogenum assessed as growth inhibition after 48 to 72 hrs by broth microdilution method.
In another assay the test system is Fusarium oxysporum. Kind of assay: Antifungal activity against Fusarium oxysporum assessed as growth inhibition after 48 to 72 hrs by broth microdilution method.
For a further assay, the system named is Aspergillus flavus. In words: Antifungal activity against Aspergillus flavus assessed as growth inhibition after 48 to 72 hrs by broth microdilution method.
For another assay, the system named is Aspergillus fumigatus. In words: Antifungal activity against Aspergillus fumigatus assessed as growth inhibition after 48 to 72 hrs by broth microdilution method.
The next assay relates to Aspergillus niger. In words: Antifungal activity against Aspergillus niger assessed as growth inhibition after 48 to 72 hrs by broth microdilution method.
The next assay deals with Candida albicans. Kind of assay: Antifungal activity against Candida albicans assessed as growth inhibition after 48 to 72 hrs by broth microdilution method.
The next assay relates to Pseudomonas aeruginosa. In words: Antibacterial activity against Pseudomonas aeruginosa assessed as growth inhibition after 18 hrs by broth microdilution method.
A further assay deals with Klebsiella pneumoniae. Kind of assay: Antibacterial activity against Klebsiella pneumoniae assessed as growth inhibition after 18 hrs by broth microdilution method.
A further assay relates to Escherichia coli. Kind of assay: Antibacterial activity against Escherichia coli assessed as growth inhibition after 18 hrs by broth microdilution method.
In another assay the test system is Streptococcus mutans. Kind of assay: Antibacterial activity against Streptococcus mutans assessed as growth inhibition after 18 hrs by broth microdilution method.
In the next assay the test system is Enterococcus faecalis. Kind of assay: Antibacterial activity against Enterococcus faecalis assessed as growth inhibition after 18 hrs by broth microdilution method.
For the next assay, the system named is Staphylococcus aureus. In words: Antibacterial activity against Staphylococcus aureus assessed as growth inhibition after 18 hrs by broth microdilution method.

As for `CC(C)c1cc(O)n2c(n1)nc1ccccc12`, the mortality at 100 µg/mL in assay [1] came out at 57%. Moreover, the MIC is 0.2 µg/mL (≈ 0.88 µM) with Penicillium chrysogenum; 0.4 µg/mL (≈ 1.76 µM) in the assay with Fusarium oxysporum; 1.6 µg/mL (≈ 7.04 µM) in the assay on Aspergillus flavus; 1.6 µg/mL (≈ 7.04 µM) in the assay with Aspergillus fumigatus; 25 µg/mL (≈ 110 µM) in the assay on Aspergillus niger; 3.12 µg/mL (≈ 13.7 µM) in the assay on Candida albicans. Besides, the minimum inhibitory concentration (MIC) in the assay on Pseudomonas aeruginosa came to 12.5 µg/mL (≈ 55 µM); with Klebsiella pneumoniae, 100 µg/mL (≈ 440 µM); with Escherichia coli it was 12.5 µg/mL (≈ 55 µM); in the assay on Streptococcus mutans, 25 µg/mL (≈ 110 µM); in the assay on Enterococcus faecalis it was 0.2 µg/mL (≈ 0.88 µM); in the assay with Staphylococcus aureus, 100 µg/mL (≈ 440 µM).
